From paper PMC9016771 (ACS chemical neuroscience, 2021)
Like-named read-outs stand apart in the source and are kept apart here.

What was measured:
[1] = molecular target: rCB1 (Rattus norvegicus, UniProt P20272); test: Radioligand binding; settings: for Ki: cis photoisomer (irradiated with 366 nm UV light), rat brain membranes, 0.6 nM [3H]CP55940; for CB1 trans/cis ratio: ratio Ki(trans)/Ki(cis) at CB1
[2] = molecular target: hCB2 (Homo sapiens, UniProt P34972); test: Radioligand binding; settings: hCB2-HEK membranes
hCB2, sequence (P34972 whole entry): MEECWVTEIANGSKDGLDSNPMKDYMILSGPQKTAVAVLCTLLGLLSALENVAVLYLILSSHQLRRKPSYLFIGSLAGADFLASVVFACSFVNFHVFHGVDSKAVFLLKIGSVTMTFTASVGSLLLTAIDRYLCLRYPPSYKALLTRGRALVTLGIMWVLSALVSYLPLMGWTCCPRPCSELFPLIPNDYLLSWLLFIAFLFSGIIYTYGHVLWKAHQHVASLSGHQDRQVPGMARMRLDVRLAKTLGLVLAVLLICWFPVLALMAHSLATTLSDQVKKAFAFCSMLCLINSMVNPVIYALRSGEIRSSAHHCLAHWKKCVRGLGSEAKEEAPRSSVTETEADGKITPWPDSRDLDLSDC

[3] = assay type: physicochemical; settings: for cis form at photostationary state: UV light at 366 nm, quantified by HPLC
Outline: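 Photostationary states measured by UV/vis spectroscopy in 10 mm path cuvettes. Cis form produced by 366 nm irradiation; trans form by 454 nm blue light. HPLC chromatograms track isomer distribution at each stationary state. Repeated switching cycles check for photofatigue. Thermal stability of the cis form followed over >3 h in buffer pH 7.4 at 37 °C.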

[4] = molecular target: hCB1 (Homo sapiens, UniProt P21554); assay type: cell-based
hCB1, sequence (P21554 whole entry): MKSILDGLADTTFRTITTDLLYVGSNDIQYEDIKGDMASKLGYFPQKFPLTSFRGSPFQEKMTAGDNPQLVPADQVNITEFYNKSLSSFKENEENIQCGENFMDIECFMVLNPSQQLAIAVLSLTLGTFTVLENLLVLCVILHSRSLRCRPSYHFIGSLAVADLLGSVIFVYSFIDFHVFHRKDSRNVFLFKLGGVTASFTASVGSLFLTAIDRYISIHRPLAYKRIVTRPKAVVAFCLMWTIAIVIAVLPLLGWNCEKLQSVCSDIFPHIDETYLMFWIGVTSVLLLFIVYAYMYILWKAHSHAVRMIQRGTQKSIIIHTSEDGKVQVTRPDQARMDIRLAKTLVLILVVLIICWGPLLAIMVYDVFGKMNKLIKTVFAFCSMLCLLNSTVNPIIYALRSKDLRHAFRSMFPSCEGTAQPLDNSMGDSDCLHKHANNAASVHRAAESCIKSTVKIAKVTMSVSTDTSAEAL
Outline: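 CHO-K1 cells express hCB1 coupled through Gαq16, so receptor activation gives intracellular calcium mobilization. Calcium flux is monitored with calcium-5 fluorescent dye on an automated fluorescence plate reader. Antagonist apparent affinity (Ke) is derived from the functional response.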

rCB1, sequence (P20272 whole entry): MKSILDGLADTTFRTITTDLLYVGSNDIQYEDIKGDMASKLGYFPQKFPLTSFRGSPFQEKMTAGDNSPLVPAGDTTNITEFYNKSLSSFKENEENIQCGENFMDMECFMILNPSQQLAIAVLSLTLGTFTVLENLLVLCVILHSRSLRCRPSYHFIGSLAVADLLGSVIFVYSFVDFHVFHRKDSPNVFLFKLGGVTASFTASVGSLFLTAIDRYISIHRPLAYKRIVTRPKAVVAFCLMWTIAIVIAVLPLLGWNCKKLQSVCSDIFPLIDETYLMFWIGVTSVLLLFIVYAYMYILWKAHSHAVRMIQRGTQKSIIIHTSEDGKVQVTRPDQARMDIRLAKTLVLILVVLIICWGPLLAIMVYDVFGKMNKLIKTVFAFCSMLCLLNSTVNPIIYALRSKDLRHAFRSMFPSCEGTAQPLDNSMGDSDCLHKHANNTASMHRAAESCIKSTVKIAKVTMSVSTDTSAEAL

| Structure (SMILES) | Ki ([1]; CB1 (Ki ± SD)) [nM] | CB1 trans/cis ratio [1] | [3H]CP55950 displ at 10 μM (CB2) ([2]; cis photoisomer (366 nm)) [%] | [3H]CP55950 displ at 10 μM (CB2) ([2]; trans photoisomer (454 nm)) [%] | cis form at photostationary state [3] | reversal in the photoconversion ([3]; after being stored in the dark for 2 h) [%] | thermal stability ([3]; buffer pH 7.4, 37 °C) [h] | Kb [4] [nM] | Ki ([1]; read-out: CB1 (Ki ± SD)) [nM] | [3H]CP55950 displ at 10 μM (CB2) ([2]; reference compound, no photoisomer) [%] |
| --- | --- | --- | --- | --- | --- | --- | --- | --- | --- | --- |
| Cc1c(C(=O)NN2CCCCC2)nn(-c2ccc(Cl)cc2Cl)c1/N=N/c1ccccc1 [9a, 1-(2,4-Dichlorophenyl)-4-methyl-5-[(E)-2-phenyldiazen-1-yl]-N-(piperidin-1-yl)-1H-pyrazole-3-carboxamide] | 461 ± 337 | 1.0 | 14 | 51 |  |  |  |  |  |  |
| Cc1c(C(=O)NN2CCCCC2)nn(-c2ccc(Cl)cc2Cl)c1/N=N/c1cccc(Cl)c1Cl [9b, 1-(2,4-Dichlorophenyl)-4-methyl-5-[(E)-2-(2,3-dichlorophenyl)diazen-1-yl]-N-(piperidin-1-yl)-1H-pyrazole-3-carboxamide] | 716 ± 26 | 0.83 | 61 | 81 | approximately 50% |  |  |  |  |  |
| Cc1c(C(=O)NN2CCCCC2)nn(-c2ccc(Cl)cc2Cl)c1/N=N/c1ccc(Cl)cc1Cl [9c, 1-(2,4-Dichlorophenyl)-5-[(E)-2-(2,4-dichlorophenyl)diazen-1-yl]-4-methyl-N-(piperidin-1-yl)-1H-pyrazole-3-carboxamide] | 358 ± 62 | 1.11 | 55 | 62 | approximately 50% | 45 |  |  |  |  |
| Cc1ccccc1/N=N/c1c(C)c(C(=O)NN2CCCCC2)nn1-c1ccc(Cl)cc1Cl [9d, 1-(2,4-Dichlorophenyl)-4-methyl-5-[(1E)-2-(2-methylphenyl)diazen-1-yl]-N-(piperidin-1-yl)pyrazole-3-carboxamide] | 384 ± 40 | 0.76 | 45 | 68 |  |  |  |  |  |  |
| Cc1cccc(/N=N/c2c(C)c(C(=O)NN3CCCCC3)nn2-c2ccc(Cl)cc2Cl)c1 [9e, 1-(2,4-Dichlorophenyl)-4-methyl-5-[(1E)-2-(3-methylphenyl)diazen-1-yl]-N-(piperidin-1-yl)-1H-pyrazole-3-carboxamide] | 679 ± 160 | 0.60 | 46 | 65 |  |  |  |  |  |  |
| Cc1c(/N=N/c2ccccc2)nn(-c2ccc(Cl)cc2Cl)c1-c1ccc(Cl)cc1 [14a, 5-(4-Chlorophenyl)-1-(2,4-dichlorophenyl)-4-methyl-3-[(E)-2-phenyldiazen-1-yl]-1H-pyrazole] | 249 ± 155 | 2.16 | 21 | <10 |  |  |  |  |  |  |
| Cc1c(/N=N/c2cccc(Cl)c2Cl)nn(-c2ccc(Cl)cc2Cl)c1-c1ccc(Cl)cc1 [14b, 5-(4-Chlorophenyl)-1-(2,4-dichlorophenyl)-3-[(E)-2-(2,3-dichlorophenyl)diazen-1-yl]-4-methyl-1H-pyrazole] | 195 ± 63 |  | 60 | 31 | approximately 50% |  |  |  |  |  |
| Cc1c(C(=O)NCc2ccc(/N=N/c3ccccc3)cc2)nn(-c2ccc(Cl)cc2Cl)c1-c1ccc(Cl)cc1 [16a, 5-(4-Chlorophenyl)-1-(2,4-dichlorophenyl)-4-methyl-N-((4-[(1E)-2-phenyldiazen-1-yl]phenyl)methyl)-1H-pyrazole-3-carboxamide] | 29 ± 2.8 |  | <10 | <10 |  |  | > 3 | ~85.3 |  |  |
| Cc1c(C(=O)NCc2cccc(/N=N/c3ccccc3)c2)nn(-c2ccc(Cl)cc2Cl)c1-c1ccc(Cl)cc1 [16b, 5-(4-Chlorophenyl)-1-(2,4-dichlorophenyl)-4-methyl-N-((3-[(1E)-2-phenyldiazen-1-yl]phenyl)methyl)pyrazole-3-carboxamide] |  | 1.23 | <10 | 14 |  |  |  |  | 311 ± 196 |  |
| Cc1c(C(=O)NCc2ccccc2/N=N/c2ccccc2)nn(-c2ccc(Cl)cc2Cl)c1-c1ccc(Cl)cc1 [16c, 5-(4-Chlorophenyl)-1-(2,4-dichlorophenyl)-4-methyl-N-((2-[(1E)-2-phenyldiazen-1-yl]phenyl)methyl)-1H-pyrazole-3-carboxamide] |  | 1.58 | 14 | 46 |  |  |  |  | 142 ± 28 |  |
| Cc1c(C(=O)NCc2ccc(/N=N/c3ccc4c(c3)COC4)cc2)nn(-c2ccc(Cl)cc2Cl)c1-c1ccc(Cl)cc1 [16d, 5-(4-Chlorophenyl)-1-(2,4-dichlorophenyl)-N-((4-[(1E)-2-(1,3-dihydro-2-benzofuran-5-yl)diazen-1-yl]phenyl)methyl)-4-methyl-1H-pyrazole-3-carboxamide] | 221 ± 109 | 2.72 | <10 | 32 |  |  |  |  |  |  |
| Cc1c(C(=O)NN2CCCCC2)nn(-c2ccc(Cl)cc2Cl)c1-c1ccc(Cl)cc1 [rimonabant, reference compound] |  |  |  |  |  |  |  |  |  | <10 |
